Test results published in ChEMBL document CHEMBL1151961, “14,15-Epoxyeicosa-5,8,11-trienoic acid (14,15-EET) surrogates containing epoxide bioisosteres: influence upon vascular relaxation and soluble epoxide hydrolase inhibition” (J Med Chem, 2009).

What was measured:
[1] = Vasorelaxant activity against U46619-induced contraction in bovine coronary artery ring treated after U46619 challenge; assay type: functional, tissue-based; conditions: Bos taurus
Summary of the method: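 Bioassay run 3-5 times (n = 3-5); reported values are means, ±10% SD.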

[2] = Vasorelaxant activity against U46619-induced contraction in bovine coronary artery ring at 10 uM treated after U46619 challenge; assay type: functional, Bos taurus; set-up: scale not given: the % may be the effect or the level left
[3] = target: T1, Bifunctional epoxide hydrolase 2 (Homo sapiens, UniProt P34913); experiment: Inhibition of human recombinant soluble epoxide hydrolase expressed in baculovirus system assessed as appearance of 6-methoxynaphthaldehyde product by fluorescent-based assay
T1 sequence (P34913 whole entry): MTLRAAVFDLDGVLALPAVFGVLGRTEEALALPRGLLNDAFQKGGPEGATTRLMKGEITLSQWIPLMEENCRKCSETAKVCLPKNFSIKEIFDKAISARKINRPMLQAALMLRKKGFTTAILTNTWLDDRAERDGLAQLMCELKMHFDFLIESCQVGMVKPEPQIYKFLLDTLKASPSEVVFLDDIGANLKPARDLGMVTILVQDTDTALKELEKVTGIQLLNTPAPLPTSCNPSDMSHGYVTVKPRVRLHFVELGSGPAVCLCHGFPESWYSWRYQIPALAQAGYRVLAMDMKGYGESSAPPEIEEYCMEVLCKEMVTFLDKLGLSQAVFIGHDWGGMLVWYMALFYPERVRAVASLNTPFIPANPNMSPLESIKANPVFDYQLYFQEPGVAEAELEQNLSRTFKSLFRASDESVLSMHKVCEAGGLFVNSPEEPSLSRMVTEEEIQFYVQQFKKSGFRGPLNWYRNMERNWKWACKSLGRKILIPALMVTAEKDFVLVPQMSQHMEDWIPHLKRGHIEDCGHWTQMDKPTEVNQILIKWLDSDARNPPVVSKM

[4] = Vasorelaxant activity against U46619-induced contraction in bovine coronary artery ring at 10 uM treated after U46619 challenge; set-up: scale not given: the % may be the effect or the level left

| SMILES | EC50 ([1]; read-out: EC50) | Activity [2] | IC50 [3] | EC50 ([1]; read-out: ED50 (the source's name)) | Activity [4] |
| --- | --- | --- | --- | --- | --- |
| CCCCCCN(C)C(=O)CCCC/C=C\CCCCCCC(=O)O | > 10 µM | 12% | 13.9 µM |  |  |
| CCCCCN(C)C(=O)N(C)CCCC/C=C\CCCCCCC(=O)O | 3.2 µM | 83% | 8.48 µM |  |  |
| CCCCCCC(=O)NCCCCCCCC#CCCCC(=O)O | 5.7 µM | 69% | 0.272 µM |  |  |
| CCCCCNC(=S)NCCCC/C=C\CCCCCCC(=O)O | 1.5 µM | 99% | 0.77 µM |  |  |
| CCCCCNC(=O)NCCCCC#CCCCCCCC(=O)O | 3.1 µM | 62% | 0.043 µM |  |  |
| CCCCCNC(=O)NCCCCCCC/C=C\CCCC(=O)O | 5.6 µM | 66% | 0.793 µM |  |  |
| CCCCCNC(=O)NCCCC/C=C\CCC(=O)O | > 10 µM | 16% | 1.36 µM |  |  |
| CCCCCNC(=O)NCCCCC#CCCC(=O)O | > 10 µM | 46% | 8.11 µM |  |  |
| CCCCN(C)C(=O)C(=O)N(C)CCCC/C=C\CCCCCCC(=O)O | 4.4 µM | 70% | 17.6 µM |  |  |
| CCCCNC(=O)NCCCCC/C=C\CCCCCCC(=O)OC | 4.6 µM | 84% | 0.152 µM |  |  |
| CCCCCNC(=O)NCCCC/C=C\CCCCCCC(=O)O | 7.5 µM | 63% | 0.046 µM |  |  |
| CCCCCNC(=O)OCCCC/C=C\CCCCCCC(=O)O | 9.3 µM | 53% | 3.48 µM |  |  |
| CCCCCc1ccc(CCCC/C=C\CCCCCCC(=O)O)o1 | > 10 µM | 11% | 7.15 µM |  |  |
| CCCCCC1CN=C(CCCC/C=C\CCCCCCC(=O)OC)O1 (stereo unspecified) | > 10 µM | 33% | 0.688 µM |  |  |
| CCCCNC(=O)C(=O)NCCCC/C=C\CCCCCCC(=O)O | 1.7 µM | 89% | 58.7 µM |  |  |
| CCCCCCC(=O)N(C)CCCC/C=C\CCCCCCC(=O)O | 4.3 µM | 64.5% | 11.2 µM |  |  |
| CCCCCNC(=O)NCCCC/C=C/CCCCCCC(=O)O | > 10 µM | 29% | 0.0485 µM |  |  |
| CCCCCCC(=O)N(CCCC/C=C\CCCCCCC(=O)O)C(C)C | 1.7 µM | 100% | 19 µM |  |  |
| CCCCCCNC(=O)NCCC/C=C\CCCCCCC(=O)O | 3.5 µM | 86% | 0.016 µM |  |  |
| CCNC(=O)NCCCC/C=C\CCCCCCCCCC(=O)O | > 10 µM | 50% | 2.6 µM |  |  |
| CCCCCNC(=O)NOCCC/C=C\CCCCCCC(=O)O | 3.7 µM | 87% | 1.37 µM |  |  |
| CCCCCCC(=O)NCCCC/C=C\CCCCCCC(=O)O | 6.1 µM | 64.5% | 0.079 µM |  |  |
| CCCCCCNC(=O)CCCC/C=C\CCCCCCC(=O)O | 4.9 µM | 74% | 0.066 µM |  |  |
| CCCCCNC(=O)N(C)CCCC/C=C\CCCCCCC(=O)O | 7.6 µM | 59% | 0.0715 µM |  |  |
| CCCCCc1cn(CCCC/C=C\CCCCCCC(=O)[O-])nn1.[Na+] | 6.2 µM | 65% | 17.8 µM |  |  |
| CCCCCN(C)C(=O)N(C)CCCCCCCC#CCCCC(=O)O | 2.3 µM | 77.5% | 11.1 µM |  |  |
| CCCCCN(C)C(=O)NCCCC/C=C\CCCCCCC(=O)O | 3.2 µM | 88% | 1.45 µM |  |  |
| CCCCCOC(=O)NCCCC/C=C\CCCCCCC(=O)O | 8.3 µM | 64% | 2.83 µM |  |  |
| CCCCC[C@@H]1O[C@@H]1C/C=C\C/C=C\C/C=C\CCCC(=O)O (relative stereo) |  |  |  | 2.2 µM | 85% |
